Calls of active or inactive are those of the source. No cut-off for these calls is given here.
Columns and labels:
[1] = Antioxidant activity assessed as nitric oxide scavenging activity by fluorescent triazofluorescein formation assay; format: functional
Method in brief: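 NO scavenging measured as inhibition (%) of NO-induced oxidation of non-fluorescent DAF-2 to fluorescent triazolofluorescein. Rutin was the positive control. IC50 given as mean ± SE, five experiments in triplicate.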

[2] = Antioxidant activity assessed as hypochlorous acid scavenging activity by fluorescent rhodamine formation assay; format: functional
Method in brief: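 Fluorescent assay of HOCl-induced dihydrorhodamine oxidation to rhodamine, with HOCl from 1% (m/v) NaOCl adjusted to pH 6.2 with 10% H2SO4. Lipoic acid was the positive control. IC50 (mean ± SE) comes from % inhibition, five experiments in triplicate.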

[3] = Antioxidant activity assessed as hydrogen peroxide scavenging activity by lucigenin oxidation assay; format: functional
Method in brief: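 H2O2 scavenging followed as inhibition (%) of H2O2-induced lucigenin oxidation on a microplate reader. Ascorbic acid was the positive control. IC50 reported as mean ± SE from five experiments, each in triplicate.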

[4] = Antioxidant activity assessed as singlet oxygen scavenging activity by fluorescent rhodamine formation assay; format: functional
Method in brief: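 Singlet oxygen scavenging monitored as inhibition (%) of 1O2-induced oxidation of non-fluorescent dihydrorhodamine to fluorescent rhodamine. Ascorbic acid was the positive control. IC50 given as mean ± SE, five experiments in triplicate.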

[5] = Antioxidant activity assessed as peroxyl radical scavenging activity by measuring oxygen radical absorbance capacity; format: functional; design: reference not given here
[6] = Reducing activity assessed as reduction of ferric ion by reducing power assay
Method in brief: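 Compounds in 1:4 water/DMSO were mixed with 0.2 M phosphate buffer pH 6.6 and 1% w/v K3Fe(CN)6, then held 20 min at 50 °C. After 10% w/v TCA and centrifugation (10 min, 3000 g), the supernatant was diluted with water plus 0.1% w/v FeCl3 and read at 700 nm. Ascorbic acid was the positive control. Values are mean ± SE of triplicates.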

[7] = Antioxidant activity assessed as superoxide radical scavenging activity by NBT dye reduction assay; format: functional
Method in brief: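 Superoxide generated by the NADH/PMS system. Scavenging read as inhibition (%) of O2•−-driven NBT reduction to diformazan at 560 nm. Tiron was the positive control. IC50 given as mean ± SE, five experiments in triplicate.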

[8] = Antioxidant activity assessed as peroxynitrite scavenging activity in absence of NaHCO3 by fluorescent rhodamine formation assay; format: functional
[9] = Antioxidant activity assessed as peroxynitrite scavenging activity in presence of NaHCO3 by fluorescent rhodamine formation assay; format: functional
[10] = Iron chelating activity assessed as Fe(2+)-compound complex formation at 10 uM by UV-Vis absorption spectroscopy; format: functional
Method in brief: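 Iron chelation checked from changes in the UV–vis spectrum (300–600 nm) of a 10 µM (final) compound solution in 20 mM phosphate buffer, pH 7.2. Fe(II) was added sequentially to 0, 2, 4, 6, 8, 10, 12, 14 and 16 µM.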

[11] = Antioxidant activity assessed as hydrogen peroxide scavenging activity at 1 mM by lucigenin oxidation assay; format: functional
[12] = Antioxidant activity assessed as hypochlorous acid scavenging activity at 200 uM by fluorescent rhodamine formation assay; format: functional
Method in brief: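 HOCl was made by bringing 1% (m/v) NaOCl to pH 6.2 with 10% H2SO4. Scavenging was read as inhibition (%) of HOCl-induced oxidation of dihydrorhodamine to fluorescent rhodamine. Value given as mean % at the highest tested concentration (200 µM). Five experiments in triplicate.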

Row | IC50 [1] [µM] | IC50 [2] [µM] | IC50 [3] [µM] | IC50 [4] [µM] | IC50 [7] [µM] | IC50 [8] [µM] | IC50 [9] [µM] | Compound | Activity [5] | Activity [6] | Activity [10] | Activity [11] [%] | Activity [12] [%]
1 | 1.17 |  |  |  |  |  |  | C[C@@H]1O[C@@H](OC[C@H]2O[C@@H](Oc3c(-c4ccc(O)c(O)c4)oc4cc(O)cc(O)c4c3=O)[C@H](O)[C@@H](O)[C@@H]2O)[C@H](O)[C@H](O)[C@H]1O [RUTIN] |  |  |  |  | 
2 |  | 1.95 |  |  |  |  |  | O=C(O)CCCCC1CCSS1 (stereo not drawn) [LIPOIC ACID, ALPHA] |  |  |  |  | 
3 |  |  | 567 | 10.2 |  |  |  | O=C1O[C@H]([C@@H](O)CO)C(O)=C1O [ASCORBIC ACID] | 0.405 | Active |  |  | 
4 | 3.62 | 2.29 | 367 | 43 | 19.5 | 0.66 | 1.97 | O=C(c1ccc(O)c(O)c1)c1c(-c2ccc(O)c(O)c2)oc2cc(O)cc(O)c2c1=O | 4.32 | Active |  |  | 
5 |  |  |  |  | 288 |  |  | O=S(=O)(O)c1cc(O)c(O)c(S(=O)(=O)O)c1 [TIRON] |  |  |  |  | 
6 | 3.29 | 2.49 | 348 | 58.6 | 62.8 | 1.48 | 1.8 | CCCCCCc1c(-c2ccc(O)c(O)c2)oc2cc(O)cc(O)c2c1=O | 2 | Active |  |  | 
7 | 0.193 | 67.2 | 799 | 4.69 | 17.8 | 0.85 | 1.59 | O=c1cc(/C=C/c2ccc(O)c(O)c2)oc2c(O)c(O)ccc12 | 2.58 | Active | Active |  | 
8 | 0.254 |  |  | 9.95 | 26 | 0.59 | 2.08 | COc1ccc(/C=C/c2cc(=O)c3ccc(O)c(O)c3o2)cc1OC | 1.4 | Active | Active | 31 | 47
9 | 2.72 | 1.45 | 502 | 61.8 | 51.8 | 0.6 | 1.24 | CCCCc1c(-c2ccc(O)c(O)c2)oc2cc(O)cc(O)c2c1=O | 2.66 | Active |  |  | 
10 | 0.368 | 4.67 | 702 | 7.97 | 20.8 | 1.21 | 0.93 | COc1ccc2c(=O)cc(/C=C/c3ccc(O)c(O)c3)oc2c1OC | 2.74 | Active | Active |  | 
11 | 4.85 | 1.7 | 236 | 7.9 | 78 | 0.83 | 1.82 | CCCCCCCCCCc1c(-c2ccc(O)c(O)c2)oc2cc(O)cc(O)c2c1=O | 1.63 |  |  |  | 

Row | Compound | IC50 [1] [µM] | IC50 [2] [µM] | IC50 [3] [µM] | IC50 [4] [µM] | IC50 [7] [µM] | IC50 [8] [µM] | IC50 [9] [µM] | Activity [5] | Activity [6] | Activity [10] | Activity [11] [%] | Activity [12] [%]
12 | O=c1c2ccccc2[se]n1-c1ccccc1 [EBSELEN] |  |  |  |  |  | 1 | 5.27 |  |  |  |  | 

— ChEMBL document CHEMBL1152628, “Synthesis and antioxidant properties of new chromone derivatives” (Bioorg Med Chem, 2009)
